In ChEMBL document CHEMBL1131471, “N-[trans-2-[[2'-(acetylamino)cyclohexyl]oxy]acetyl]-L-alanyl-D-glutamic acid: a novel immunologically active carbocyclic muramyl dipeptide analogue” (1998):

What was measured:
Mus musculus [1] = assay: Compound was tested for its ability to enhance nonspecific resistance to expt. fungal infection in mice immunosuppressed with cyclophosphamide and infected with candida albicans at 3x10 mg/kg/day; survival increase = 0/6; assay type: functional
In short: (§1)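 Groups of 10 mice in a controlled room. Test substance or vehicle (distilled water) was given ip on days 1, 3 and 5. Cyclophosphamide 30 mg/kg po was given on days 2, 4 and 6. One hour after the last cyclophosphamide dose, mice were challenged with C. albicans at a level set for 70–90% mortality within 10 days in vehicle controls. Survival over 10 days was scored as (treated − CP-only survivors)/(unsuppressed control − CP-only survivors).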

Mus musculus [2] = assay: Compound was tested for its ability to enhance nonspecific resistance to expt. fungal infection in mice immunosuppressed with cyclophosphamide and infected with candida albicans at 3x 0.1 mg/kg/day; survival increase = 0/6; assay type: functional; in short: as §1
Mus musculus [3] = assay: Compound was tested for its ability to enhance nonspecific resistance to expt. fungal infection in mice immunosuppressed with cyclophosphamide and infected with candida albicans at 3x1 mg/kg/day; survival increase = 1/6; assay type: functional; in short: as §1
Mus musculus [4] = assay: Compound was tested for its ability to enhance nonspecific resistance to expt. fungal infection in mice immunosuppressed with cyclophosphamide and infected with candida albicans at 3x100 mg/kg/day; survival increase = 0/6; assay type: functional; in short: as §1
Mus musculus [5] = assay: Compound was tested for its ability to enhance nonspecific resistance to expt. fungal infection in mice immunosuppressed with cyclophosphamide and infected with candida albicans at 3x10 mg/kg/day; survival increase = 2/6; assay type: functional; in short: as §1
Mus musculus [6] = assay: Compound was tested for its ability to enhance nonspecific resistance to expt. fungal infection in mice immunosuppressed with cyclophosphamide and infected with candida albicans at 3x100 mg/kg/day; survival increase = 2/6; assay type: functional; in short: as §1
Mus musculus [7] = assay: Compound was tested for its ability to enhance nonspecific resistance to expt. fungal infection in mice immunosuppressed with cyclophosphamide and infected with candida albicans at 3x 0.1 mg/kg/day;survival increase = 0/6; assay type: functional; in short: as §1
Mus musculus [8] = assay: Compound was tested for its ability to enhance nonspecific resistance to expt. fungal infection in mice immunosuppressed with cyclophosphamide and infected with candida albicans at 3x100 mg/kg/day; survival increase = 1/6; assay type: functional; in short: as §1
Mus musculus [9] = assay: Compound was tested for its ability to enhance nonspecific resistance to expt. fungal infection in mice immunosuppressed with cyclophosphamide and infected with candida albicans at 3x1 mg/kg/day; survival increase = 0/6; assay type: functional; in short: as §1
Mus musculus [10] = species: Mus musculus; assay: Compound was tested for immunomodulatory effect on macrophage activation with costimulation with PMA measured as UV absorption difference with test sample at 0.25 microg daily dose and blank/mg of cell protein in mouse; assay type: functional
In short: (§2)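 Female HAN–NmRi mice got thioglycolate ip plus the dose ip (0.5 mL) daily for 3 days and were killed on day 4. Peritoneal cells were washed out, erythrocytes lysed hypo-osmotically, and cells plated at 1.5 × 10^6/mL. They adhered for 2 h and nonadherent cells were rinsed off. Macrophages were given 160 μM ferricytochrome c in HBSS, with or without 200 nM PMA; the blank added 340 U/mL SOD. After 90 min at 37 °C, absorbance was read at […].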

Mus musculus [11] = species: Mus musculus; assay: Compound was tested for immunomodulatory effect on macrophage activation with costimulation with PMA measured as UV absorption difference with test sample at 2.5 microg daily dose and blank/mg of cell protein in mouse; assay type: functional; in short: as §2
Mus musculus [12] = species: Mus musculus; assay: Compound was tested for immunomodulatory effect on macrophage activation with costimulation with PMA measured as UV absorption difference with test sample at 25 microg daily dose and blank/mg of cell protein in mouse; assay type: functional; in short: as §2
Mus musculus [13] = species: Mus musculus; assay: Compound was tested for immunomodulatory effect on macrophage activation without costimulation with PMA measured as UV absorption difference with test sample at 0.25 microg daily dose and blank/mg of cell protein in mouse; assay type: functional; in short: as §2
Mus musculus [14] = species: Mus musculus; assay: Compound was tested for immunomodulatory effect on macrophage activation without costimulation with PMA measured as UV absorption difference with test sample at 2.5 microg daily dose and blank/mg of cell protein in mouse; assay type: functional; in short: as §2
Mus musculus [15] = species: Mus musculus; assay: Compound was tested for immunomodulatory effect on macrophage activation without costimulation with PMA measured as UV absorption difference with test sample at 25 microg daily dose and blank/mg of cell protein in mouse; assay type: functional; in short: as §2
Mus musculus [16] = species: Mus musculus; assay: Compound was tested for blast transformation ability of lymphocytes, stimulated in vitro with Concanavalin A expressed as amount of [3H]-thymidine incorporated in lymphocyte DNA at 0.25 microg daily dose in mouse; assay type: functional
In short: (§3)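 Female HAN–NmRi mice (3–4 weeks, 17–20 g) got 1 mL thioglycolate ip, then the dose in 0.5 mL ip one hour later, repeated on days 2 and 3. On day 4, spleen lymphocytes were taken at 1 × 10^6/mL in RPMI 1640 with 10% FCS and stimulated with Con A at 16, 8 or 4 μg/mL for 2 days at 37 °C, 5% CO2. [3H]thymidine was then added for 16 h and counted by β-counter. Results are cpm, n = 5.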

Mus musculus [17] = species: Mus musculus; assay: Compound was tested for blast transformation ability of lymphocytes, stimulated in vitro with Concanavalin A expressed as amount of [3H]thymidine incorporated in lymphocyte DNA at 2.5 microg daily dose in mouse; assay type: functional; in short: as §3
Mus musculus [18] = species: Mus musculus; assay: Compound was tested for blast transformation ability of lymphocytes, stimulated in vitro with Concanavalin A expressed as amount of [3H]thymidine incorporated in lymphocyte DNA at 25 microg daily dose in mouse; assay type: functional; in short: as §3
Mus musculus [19] = species: Mus musculus; assay: Compound was tested for its effect on number of B-cells at 0.25 microg daily dose in mouse; assay type: functional, B-cell
In short: (§4)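 Female HAN–NmRi mice (3–4 weeks) got thioglycolate ip and the dose ip in 0.5 mL on days 1–3, and spleens were taken on day 4. B cells were stained with FITC goat anti-mouse IgG. T cells were stained with rat anti-Thy-1 and then FITC goat anti-rat Ig. Cells were counted by fluorescence microscopy and reported in millions as mean ± SEM with p values.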

Mus musculus [20] = species: Mus musculus; assay: Compound was tested for its effect on number of B-cells at 2.5 microg daily dose in mouse; assay type: functional, B-cell; in short: as §4
Mus musculus [21] = species: Mus musculus; assay: Compound was tested for its effect on number of B-cells at 25 microg daily dose in mouse; assay type: functional, B-cell; in short: as §4
Mus musculus [22] = species: Mus musculus; assay: Compound was tested for its effect on number of T cells at 0.25 microg daily dose in mouse; assay type: functional, T-cell; in short: as §4
Mus musculus [23] = species: Mus musculus; assay: Compound was tested for its effect on number of T cells at 2.5 microg daily dose in mouse; assay type: functional, T-cell; in short: as §4
Mus musculus [24] = species: Mus musculus; assay: Compound was tested for its effect on number of T cells at 25 microg daily dose in mouse; assay type: functional, T-cell; in short: as §4
Mus musculus [25] = species: Mus musculus; assay: Compound was tested for its effect on number of peritoneal macrophages at 0.25 microg daily dose in mouse; assay type: functional
In short: (§5)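 Female HAN–NmRi mice got thioglycolate ip and the dose ip (0.5 mL) daily for 3 days. On day 4, peritoneal cells were washed out with ice-cold RPMI 1640. Macrophages were counted with trypan blue in a Neubauer chamber, excluding contaminating cells by morphology, and reported in millions as mean ± SEM.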

Mus musculus [26] = species: Mus musculus; assay: Compound was tested for its effect on number of peritoneal macrophages at 2.5 microg daily dose in mouse; assay type: functional; in short: as §5
Mus musculus [27] = species: Mus musculus; assay: Compound was tested for its effect on number of peritoneal macrophages at 25 microg daily dose in mouse; assay type: functional; in short: as §5
Mus musculus [28] = species: Mus musculus; assay: Compound was tested for its effect on number of total spleen cells at 0.25 microg daily dose in mouse; assay type: functional; in short: as §4
Mus musculus [29] = species: Mus musculus; assay: Compound was tested for its effect on number of total spleen cells at 2.5 microg daily dose in mouse; assay type: functional; in short: as §4
Mus musculus [30] = species: Mus musculus; assay: Compound was tested for its effect on number of total spleen cells at 25 microg daily dose in mouse; assay type: functional; in short: as §4
Mus musculus [31] = assay: Compound was tested for its ability to enhance nonspecific resistance to expt. fungal infection in mice immunosuppressed with cyclophosphamide and infected with candida albicans at 3x10 mg/kg/day; survival increase = 1/6; assay type: functional; in short: as §1
Mus musculus [32] = assay: Compound was tested for its ability to enhance nonspecific resistance to expt. fungal infection in mice immunosuppressed with cyclophosphamide and infected with candida albicans at 3x30 mg/kg/day; survival increase = 1/6; assay type: functional; in short: as §1
Mus musculus [33] = assay: Compound was tested for its ability to enhance nonspecific resistance to expt. fungal infection in mice immunosuppressed with cyclophosphamide and infected with candida albicans at 3x 0.1 mg/kg/day; survival increase = 2/6; assay type: functional; in short: as §1
Mus musculus [34] = assay: Compound was tested for its ability to enhance nonspecific resistance to expt. fungal infection in mice immunosuppressed with cyclophosphamide and infected with candida albicans at 3x10 mg/kg/day; survival increase = 3/6; assay type: functional; in short: as §1
Mus musculus [35] = assay: Compound was tested for its ability to enhance nonspecific resistance to expt. fungal infection in mice immunosuppressed with cyclophosphamide and infected with candida albicans at 3x100 mg/kg/day; survival increase = 3/6; assay type: functional; in short: as §1
Mus musculus [36] = assay: Compound was tested for its ability to enhance nonspecific resistance to expt. fungal infection in mice immunosuppressed with cyclophosphamide and infected with candida albicans at 3x1 mg/kg/day; survival increase = 2/6; assay type: functional; in short: as §1
Mus musculus [37] = assay: Compound was tested for its ability to enhance nonspecific resistance to expt. fungal infection in mice immunosuppressed with cyclophosphamide and infected with candida albicans at 3x30 mg/kg/day; survival increase = 3/6; assay type: functional; in short: as §1
Mus musculus [38] = assay: Compound was tested for its ability to enhance nonspecific resistance to expt. fungal infection in mice immunosuppressed with cyclophosphamide and infected with candida albicans at 3x1 mg/kg/day; survival increase = 3/6; assay type: functional; in short: as §1
Mus musculus [39] = assay: Compound was tested for its ability to enhance nonspecific resistance to expt. fungal infection in mice immunosuppressed with cyclophosphamide and infected with candida albicans at 3x 0.1 mg/kg/day; survival increase = 3/6; assay type: functional; in short: as §1

CC(=O)N[C@@H]1CCCC[C@H]1OCC(=O)N[C@@H](C)C(=O)N[C@H](CCC(=O)O)C(N)=O
Survival increase (Mus musculus [1]): 0 | Survival increase (Mus musculus [2]): 0 | Survival increase (Mus musculus [3]): 1 | Survival increase (Mus musculus [4]): 0

CC(=O)N[C@H]1CCCC[C@@H]1OCC(=O)N[C@@H](C)C(=O)N[C@H](CCC(=O)O)C(=O)O
Survival increase (Mus musculus [5]): 2 | Survival increase (Mus musculus [2]): 0 | Survival increase (Mus musculus [3]): 1 | Survival increase (Mus musculus [6]): 2

CC(=O)N[C@H]1CCCC[C@@H]1OCC(=O)N[C@@H](C)C(=O)N[C@H](CCC(=O)O)C(N)=O
Survival increase (Mus musculus [1]): 0 | Survival increase (Mus musculus [7]): 0 | Survival increase (Mus musculus [8]): 1 | Survival increase (Mus musculus [9]): 0

CC(=O)NC1CCCCC1OCC(=O)N[C@@H](C)C(=O)N[C@H](CCC(=O)O)C(=O)O (stereo partly drawn)
Macrophage activation (Mus musculus [10]): 1298 | Macrophage activation (Mus musculus [11]): 1494 | Macrophage activation (Mus musculus [12]): 1709 | Macrophage activation (Mus musculus [13]): 237 | Macrophage activation (Mus musculus [14]): 431 | Macrophage activation (Mus musculus [15]): 489 | Amount of [3H]thymidine (Mus musculus [16]): 10780 c.p.m. | Amount of [3H]thymidine (Mus musculus [17]): 16830 c.p.m. | Amount of [3H]thymidine (Mus musculus [18]): 25990 c.p.m. | Number (Mus musculus [19]): 18.42 millions | Number (Mus musculus [20]): 23.76 millions | Number (Mus musculus [21]): 20.5 millions | Number (Mus musculus [22]): 11.7 millions | Number (Mus musculus [23]): 12.88 millions | Number (Mus musculus [24]): 9.72 millions | Number (Mus musculus [25]): 2.58 millions | Number (Mus musculus [26]): 2.87 millions | Number (Mus musculus [27]): 0.92 millions | Number (Mus musculus [28]): 5.66 millions | Number (Mus musculus [29]): 8.14 millions | Number (Mus musculus [30]): 9.93 millions

CCCCCC(=O)NC1CCCCC1OCC(=O)N[C@@H](C)C(=O)N[C@H](CCC(=O)O)C(N)=O (stereo partly drawn)
Survival increase (Mus musculus [31]): 1 | Survival increase (Mus musculus [2]): 0 | Survival increase (Mus musculus [32]): 1 | Survival increase (Mus musculus [9]): 0

CC(=O)N[C@@H]1CCCC[C@H]1OCC(=O)N[C@@H](C)C(=O)N[C@H](CCC(=O)O)C(=O)O
Survival increase (Mus musculus [33]): 2 | Survival increase (Mus musculus [3]): 1 | Survival increase (Mus musculus [34]): 3 | Survival increase (Mus musculus [35]): 3

C[C@H](NC(=O)C1(C)OC2(C)CCCCC2(C)NC1=O)C(=O)N[C@H](CCC(=O)O)C(=O)O (stereo partly drawn)
Survival increase (Mus musculus [1]): 0 | Survival increase (Mus musculus [2]): 0 | Survival increase (Mus musculus [6]): 2 | Survival increase (Mus musculus [9]): 0

CCCCCCCCCCCC(=O)NC1CCCCC1OCC(=O)N[C@@H](C)C(=O)N[C@H](CCC(=O)O)C(N)=O (stereo partly drawn)
Survival increase (Mus musculus [36]): 2 | Survival increase (Mus musculus [2]): 0 | Survival increase (Mus musculus [34]): 3 | Survival increase (Mus musculus [37]): 3

CC(C)(N1CC1C#N)N1CC1C(N)=O (stereo not drawn) [AZIMEXON]
Survival increase (Mus musculus [38]): 3 | Survival increase (Mus musculus [39]): 3 | Survival increase (Mus musculus [34]): 3 | Survival increase (Mus musculus [35]): 3
